The test system of assay [1] is NCI-H460. As to the kind of experiment: Antiproliferative activity against human NCI-H460 cells assessed as reduction in cell proliferation measured after 72 hrs by celltiter-glo assay. The format is functional, cell-based. The conditions noted are these: NCI-H460, 72 h. In general terms: Cellular ATP, detected with luciferase, serves as a proxy for viable cell number.

In assay [2] the test system is HCC70. The experiment in a line: Antiproliferative activity against human HCC70 cells assessed as reduction in cell proliferation measured after 72 hrs by celltiter-glo assay. The format is functional, cell-based. The conditions noted are these: HCC70, 72 h. Summed up: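 Cells in RPMI 1640 with 10% heat-inactivated FBS at 37°C and 5% CO₂ were seeded at 2 to 3 × 10³ per well. […] Growth was read as cellular ATP by CellTiter-Glo.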

The subject of assay [3] is NCI-H460. The experiment in a line: Synergistic antiproliferative activity against human NCI-H460 cells assessed as combination index at ED50 measured after 72 hrs in presence of erlotinib by celltiter-glo assay. The format is functional.
Assay [4] concerns HCC1954. As to the kind of experiment: Synergistic antiproliferative activity against human HCC1954 cells assessed as combination index at ED50 measured after 72 hrs in presence of lapatinib by celltiter-glo assay. The assay is classed as functional. Summed up:
(§1)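 Cells grown in RPMI 1640 with 10% heat-inactivated FBS at 37°C, 5% CO₂. Seeded at 2 to 3 × 10³ per well; drugs added 24 h later. […] Viability read as cellular ATP by CellTiter-Glo. CI calculated by Chou–Talalay from median-effect plots at ED50, ED75 and ED90.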

Another assay concerns NCI-H358. As to the kind of experiment: Synergistic antiproliferative activity against human NCI-H358 cells assessed as combination index at ED75 measured after 72 hrs in presence of erlotinib by celltiter-glo assay. The format is functional.
In assay [5] the test system is HCC70. The experiment in a line: Synergistic antiproliferative activity against human HCC70 cells assessed as combination index at ED75 measured after 72 hrs in presence of lapatinib by celltiter-glo assay. The assay is classed as functional. Put shortly:
as §1

For another assay, the system named is MDA-MB-468. The experiment in a line: Synergistic antiproliferative activity against human MDA-MB-468 cells assessed as combination index at ED75 measured after 72 hrs in presence of lapatinib by celltiter-glo assay. The format is functional.
Assay [6] relates to HCC1954. The experiment in a line: Synergistic antiproliferative activity against human HCC1954 cells assessed as combination index at ED75 measured after 72 hrs in presence of lapatinib by celltiter-glo assay. The format is functional. Put shortly:
as §1

The subject of assay [7] is HCC1954. The experiment in a line: Synergistic antiproliferative activity against human HCC1954 cells assessed as combination index at ED75 treated 24 hrs prior to lapatinib and measured after 72 hrs by celltiter-glo assay. The format is functional. Particulars: time 96 hrs.
A further assay concerns SK-BR-3. The experiment in a line: Synergistic antiproliferative activity against lapatinib pretreated human SK-BR-3 cells assessed as combination index at ED75 measured after 72 hrs by celltiter-glo assay. The assay is classed as functional.
Assay [8] has as its system HCC70. The experiment in a line: Synergistic antiproliferative activity against lapatinib pretreated human HCC70 cells assessed as combination index at ED90 measured after 72 hrs by celltiter-glo assay. The assay is classed as functional.
Assay [9] addresses RAC-alpha serine/threonine-protein kinase (Homo sapiens) (UniProt P31749). As to the kind of experiment: Inhibition of AKT in human HCC70 cells assessed as reduction in S6 phosphorylation at S240/S244 residues at 1 umol/L measured after 3 to 24 hrs in presence of lapatinib by Western blot analysis. The assay is classed as cell-based. The conditions noted are these: dose 1.0 µmol/L, time 3-24 hrs. Summed up:
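HCC70 cells at ~70% confluence were exposed to 10 µmol/L lapatinib, 1 µmol/L MK-2206, or both, for 0, 3, 6, 12 or 24 h. Lysates were prepared in Triton X-100/Tris buffer (pH 7.5) with protease and phosphatase inhibitors. Immunoblots after SDS-PAGE and nitrocellulose transfer were probed for pAkt and pS6.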

In assay [10] the test system is HCC70. As to the kind of experiment: Antitumor activity against human HCC70 cells xenografted in CB17/icr SCID mouse assessed as reduction in tumor volume at 120 mg/kg, po administered 3 times per week for 3 weeks and measured twice a week during compound dosing by caliper method. The format is functional, organism-based. Summed up: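 Female C.B-17/ICR-scid mice were given s.c. HCC70 cells in 50% Matrigel/50% PBS in the left flank. They were randomized at a mean tumor size of 0.2 cm³, n = 5 per group. Lapatinib (distilled water) was given at 100 mg/kg po, 5 d/wk for 3 wk. MK-2206 (30% Captisol) was given at 120 mg/kg po, 3×/wk, 2 h after lapatinib. Calipers twice weekly; volume = […] × 0.5.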

For assay [11], the system named is BT-474. As to the kind of experiment: Synergistic antiproliferative activity against docetaxel pretreated human BT-474 cells assessed as combination index at ED50 measured after 72 hrs by celltiter-glo assay. The assay is classed as functional.
Assay [12] concerns BT-474. As to the kind of experiment: Synergistic antiproliferative activity against human BT-474 cells assessed as combination index at ED75 preincubated for 24 hrs followed by compound washout and subsequent docetaxel addition and measured after 72 hrs by celltiter-glo assay. The format is functional. Put shortly: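 Sequential schedule. Cells were seeded at 2 to 3 × 10³ per well in RPMI 1640 with 10% FBS and dosed 24 h after plating. They were exposed to the Akt inhibitor for 24 h, washed free of it, then given docetaxel for a further 72 h. Fixed concentration ratios spanned each agent's IC₅₀. ATP was read by CellTiter-Glo, and Chou–Talalay CI was calculated at ED50, ED75 and ED90.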

For a further assay, the system named is MDA-MB-453. As to the kind of experiment: Synergistic antiproliferative activity against human MDA-MB-453 cells assessed as combination index at ED50 measured after 72 hrs in presence of docetaxel by celltiter-glo assay. The format is functional. Summed up:
as §1

The subject of assay [13] is A2780. The experiment in a line: Synergistic antiproliferative activity against human A2780 cells assessed as combination index at ED90 measured after 72 hrs in presence of gemcitabine by celltiter-glo assay. The format is functional. Summed up:
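Cells were seeded at 2–3 × 10³ per well in RPMI 1640 with 10% FBS. At 24 h, MK-2206 and the partner drug were added simultaneously at constant concentration ratios spanning each agent's IC₅₀, for 72 h. Growth was read as cellular ATP by CellTiter-Glo. CI was taken from median-effect plots of each agent alone and in combination (Chou–Talalay), at ED₅₀, ED₇₅ and ED₉₀.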

The test system of assay [14] is NCI-H460. The experiment in a line: Synergistic antiproliferative activity against human NCI-H460 cells assessed as combination index at ED50 measured after 72 hrs in presence of doxorubicin by celltiter-glo assay. The format is functional.
Assay [15] relates to A2780. The experiment in a line: Induction of apoptosis in human A2780 cells assessed as increase in caspase-3/7 activity measured after 48 hrs in presence of carboplatin by caspase-glo 3/7 assay. The assay is classed as functional, cell-based. The conditions noted are these: dose 0.0625-1 µM.
Assay [16] deals with NCI-H460. As to the kind of experiment: Antitumor activity against human NCI-H460 cells xenografted in CD1 nude mouse assessed as reduction in tumor volume at 120 mg/kg, po administered 3 times per week for 2 weeks by caliper method. The assay is classed as functional, organism-based. Summed up: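 NCI-H460 cells were injected s.c. in Matrigel/PBS into CD1-nude mice (female in the carboplatin study). Mice were randomized at 0.2 cm³, n = 5. Carboplatin was given at 50 mg/kg or gemcitabine at 100 mg/kg, i.v. in saline, on days 0 and 7. MK-2206 (30% Captisol) was given at 120 mg/kg po on days 0, 2, 4, 7, 9, 11. Tumors measured by caliper twice weekly.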

The next assay concerns NCI-H1703. The experiment in a line: Synergistic antiproliferative activity against human NCI-H1703 cells assessed as combination index at ED25 to ED90 measured after 72 hrs in presence of gemcitabine by celltiter-glo assay. The format is functional.
A further assay relates to NCI-H661. As to the kind of experiment: Induction of apoptosis in human NCI-H661 cells assessed as fold induction of capsase-3/7 activity measured after 24 to 48 hrs in presence of carboplatin by caspase-glo 3/7 assay. The assay is classed as functional. Particulars: time 24-48 hrs.

The structures appear in SMILES notation. Active and inactive are the calls of the source. No cut-off for these calls is given here.

In general, IC50 refers to the point on the concentration scale where inhibition reaches its midpoint.

RAC-alpha serine/threonine-protein kinase (Homo sapiens), sequence (P31749 whole entry): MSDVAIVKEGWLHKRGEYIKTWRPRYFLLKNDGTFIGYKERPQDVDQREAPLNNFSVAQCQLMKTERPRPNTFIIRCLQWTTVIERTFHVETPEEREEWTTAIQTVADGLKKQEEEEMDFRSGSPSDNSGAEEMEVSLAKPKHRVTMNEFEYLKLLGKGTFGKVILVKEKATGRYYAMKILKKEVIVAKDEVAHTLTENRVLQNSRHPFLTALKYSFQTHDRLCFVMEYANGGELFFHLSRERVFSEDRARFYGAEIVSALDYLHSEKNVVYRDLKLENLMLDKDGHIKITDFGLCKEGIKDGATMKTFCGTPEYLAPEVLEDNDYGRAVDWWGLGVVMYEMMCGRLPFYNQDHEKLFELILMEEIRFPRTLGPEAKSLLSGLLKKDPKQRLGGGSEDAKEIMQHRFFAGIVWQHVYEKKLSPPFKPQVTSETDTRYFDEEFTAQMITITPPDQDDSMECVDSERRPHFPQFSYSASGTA

On to `Cl.NC1(c2ccc(-c3nc4ccn5c(=O)[nH]nc5c4cc3-c3ccccc3)cc2)CCC1`, for which the IC50 in the assay on NCI-H460 [1] stood at 3.4 µM; in the assay with HCC70 [2] it was 0.3 µM. In addition, the CI50 with NCI-H460 [3] came out at 0.34; in the assay with HCC1954 [4], 0.18; in the assay on BT-474 [11], 0.8; in the assay on MDA-MB-453 it was 1.2; in the assay on NCI-H460 [14], 0.27. Moreover, the CI75 in the assay on NCI-H358 was found to be 0.19; in the assay on HCC70 [5] it was 0.28; with MDA-MB-468, 0.25; with HCC1954 [6], 0.13; with HCC1954 [7] it was 0.18; with SK-BR-3, 0.18. In addition, the CI75 in the assay on BT-474 [12] came out at 1.5. Also, the CI90 in the assay with HCC70 [8] was 0.18; in the assay on A2780 [13], 0.39. Also, the inhibition result in [9] is “Active”. Moreover, the outcome in the assay with HCC70 [10] and in the assay on NCI-H460 [16] was Active. The Activity entry in the assay on A2780 [15] was “Dose-Dependent Effect”. Besides, the CI in the assay with NCI-H1703 came out at 0.43. Moreover, the “fold change (FC)” value in the assay with NCI-H661 came out at 2.
